The values below come from ChEMBL document CHEMBL1133450, “Synthesis and antitumor activity of thieno-separated tricyclic purines” (2000).

Test [1] relates to HCT-116. Briefly: Tested for percentage inhibition of HCT116 cell growth after 48 hr at 1 uM. The test is classed as functional. The following applies: Homo sapiens, HCT-116, 48 h; values are per cent of control. A digest of the protocol:
(§1)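 HCT116 cells grown in DMEM with 2 mM L-glutamine, penicillin/streptomycin, nonessential amino acids, 10% heat-inactivated FBS, 37 °C, 5% CO2. Seeded at 500 cells/well, 72 h later refed with serum-containing medium plus DMSO vehicle or agent. CellTiter96 read-out at 24, 48 or 72 h of treatment, expressed as % of DMSO-treated cells. Mean ± SEM, n = 3-5. Student's t-test, significance p < 0.05.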

The test system of test [2] is HCT-116. Briefly: Tested for HCT116 cell growth as percentage of control after 72 hr at 10 uM. The following applies: Homo sapiens, HCT-116, 72 h.
Test [3] deals with HCT-116. Briefly: Tested for percentage inhibition of HCT116 cell growth after 24 hr at 1 uM. Format: functional. The following applies: Homo sapiens, HCT-116, 24 h; values are per cent of control. A digest of the protocol:
as §1

For test [4], the system named is HCT-116. As to the kind of experiment: Tested for percentage inhibition of HCT116 cell growth after 72 hr at 100 uM, (p<0.05). Format: functional. The following applies: Homo sapiens, HCT-116, 72 h; values are per cent of control. Put shortly: as §1
In test [5] the test system is HCT-116. As to the kind of experiment: Tested for percentage inhibition of HCT116 cell growth after 24 hr at 0.1 uM. The following applies: Homo sapiens, HCT-116, 24 h; values are per cent of control. The test is classed as functional. Put shortly:
as §1

Test [6] relates to HCT-116. As to the kind of experiment: Tested for HCT116 cell growth as percentage of control after 24 hr at 10 uM. As to conditions: Homo sapiens, HCT-116, 24 h.
Test [7] relates to HCT-116. Briefly: Tested for HCT116 cell growth as percentage of control after 72 hr at 1 uM. The following applies: Homo sapiens, HCT-116, 72 h.
Test [8] deals with HCT-116. As to the kind of experiment: Tested for HCT116 cell growth as percentage of control after 48 hr at 0.1 uM. As to conditions: Homo sapiens, HCT-116, 48 h.
In test [9] the test system is HCT-116. Briefly: Tested for percentage inhibition of HCT116 cell growth after 48 hr at 10 uM. The test is classed as functional. The following applies: Homo sapiens, HCT-116, 48 h; values are per cent of control. Put shortly: as §1
The subject of test [10] is HCT-116. Briefly: Tested for HCT116 cell growth as percentage of control after 24 hr at 100 uM. As to conditions: Homo sapiens, HCT-116, 24 h.
For test [11], the system named is HCT-116. As to the kind of experiment: Tested for percentage inhibition of HCT116 cell growth after 72 hr at 0.1 uM. Format: functional. As to conditions: Homo sapiens, HCT-116, 72 h; values are per cent of control. Put shortly: as §1
In test [12] the test system is HCT-116. As to the kind of experiment: Tested for HCT116 cell growth as percentage of control after 48 hr at 100 uM, (p<0.005). As to conditions: Homo sapiens, HCT-116, 48 h.
In test [13] the test system is HCT-116. Briefly: Tested for percentage inhibition of HCT116 cell growth after 72 hr at 0.1 uM, (p<0.05). The test is classed as functional. The following applies: Homo sapiens, HCT-116, 72 h; values are per cent of control. Put shortly:
as §1

Test [14] concerns HCT-116. Briefly: Tested for percentage inhibition of HCT116 cell growth after 48 hr at 100 uM, (p<0.05). Format: functional. As to conditions: Homo sapiens, HCT-116, 48 h; values are per cent of control. Put shortly:
as §1

Test [15] has as its system HCT-116. As to the kind of experiment: Tested for HCT116 cell growth as percentage of control after 24 hr at 10 uM. The following applies: Homo sapiens, HCT-116, 24 h. The source holds these as a separate data set.

Turning to `Nc1ncnc2c1sc1nc[nH]c12`, the growth, % of control at 1 µM in [1] worked out at 98.3%; in test [3] it was 107%; in [7], 96.1%. In addition, the figures for the growth (% of control) at 10 µM in test [2], in test [6] and in test [9] were 93.8%, 105% and 105%, respectively. The figures for the growth, % of control at 100 µM in test [4], in [10] and in test [12] were 51.5%, 82% and 71.5%, respectively. The growth, % of control at 0.1 µM is 96.1% in test [5], 105% in test [8] and 101% in test [11].
As for `Nc1nc(O)c2sc3[nH]cnc3c2n1`, the growth, % of control at 1 µM amounted to 95.9% in [1], 96.7% in test [3] and 117% in test [7]. Besides, the values for the growth (% of control) at 10 µM in [2], in test [9] and in test [15] were 99.5%, 85% and 93.2%, respectively. Besides, the growth, % of control at 100 µM is 76.1% in test [4], 77% in test [14] and 75.8% in [10]. For the same compound, the results for the growth, % of control at 0.1 µM in test [5], in test [13] and in test [8] were 98.7%, 107% and 96.8%, respectively.
